Test results as given in ChEMBL document CHEMBL4680142, “Thiazolidine-2,4-dione-based irreversible allosteric IKK-β kinase inhibitors: Optimization into in vivo active anti-inflammatory agents” (Eur J Med Chem, 2020).
Active and inactive are the calls of the source. No cut-off for these calls is given here.

Tests used:
[1] = target: T1, Inhibitor of nuclear factor kappa-B kinase subunit beta (Homo sapiens, UniProt O14920); experiment: Allosteric inhibition of IKKbeta (unknown origin) using 5FAM-GRHDSGLDSMK-NH2 as substrate pretreated for 10 mins followed measured after 2 hrs by TR-FRET assay
T1 sequence (O14920 whole entry): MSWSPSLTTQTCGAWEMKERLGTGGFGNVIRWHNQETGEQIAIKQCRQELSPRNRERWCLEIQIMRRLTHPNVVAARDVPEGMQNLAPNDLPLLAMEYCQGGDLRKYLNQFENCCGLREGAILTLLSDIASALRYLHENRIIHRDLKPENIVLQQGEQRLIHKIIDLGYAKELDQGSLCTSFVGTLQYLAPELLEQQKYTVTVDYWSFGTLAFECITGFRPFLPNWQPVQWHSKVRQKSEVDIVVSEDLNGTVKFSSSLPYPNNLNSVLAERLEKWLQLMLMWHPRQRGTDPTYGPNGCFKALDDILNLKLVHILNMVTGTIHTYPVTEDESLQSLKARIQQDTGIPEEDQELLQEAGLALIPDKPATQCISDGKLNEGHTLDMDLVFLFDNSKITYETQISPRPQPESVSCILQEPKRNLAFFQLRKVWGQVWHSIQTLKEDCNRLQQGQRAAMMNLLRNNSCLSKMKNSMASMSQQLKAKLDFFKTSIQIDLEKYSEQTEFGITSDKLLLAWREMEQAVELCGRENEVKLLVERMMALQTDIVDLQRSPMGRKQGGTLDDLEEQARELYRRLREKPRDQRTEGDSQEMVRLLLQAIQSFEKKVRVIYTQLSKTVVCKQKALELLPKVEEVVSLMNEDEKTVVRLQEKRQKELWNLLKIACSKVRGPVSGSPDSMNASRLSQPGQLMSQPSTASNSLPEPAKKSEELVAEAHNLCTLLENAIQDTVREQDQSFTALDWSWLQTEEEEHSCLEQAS
Summary of the method: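 Enzyme: 0.5 µg/mL IKK2, in 10 mM Tris-HCl pH 7.2, 10 mM MgCl2, 0.05% NaN3, 1 mM DTT, 0.01% Tween-20. Compound at 10 µM pre-incubated 10 min, then 1 µM 5-FAM IκBα peptide and 3 µM ATP added. Reaction 2 h at room temperature. IMAP binding reagent/terbium detection mix added 15 h before reading. TR-FRET read with 340 nm excitation, emission 495/520 nm. Percent inhibition or IC50 derived.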

[2] = target: T1, Inhibitor of nuclear factor kappa-B kinase subunit beta; experiment: Allosteric inhibition of IKKbeta (unknown origin) using 5FAM-GRHDSGLDSMK-NH2 as substrate incubated for 10 mins followed by substrate addition and measured after 60 mins by TR-FRET assay
Summary of the method: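 Kinetic IMAP TR-FRET run with 0.5 µg/mL IKK2 in 10 mM Tris-HCl pH 7.2, 10 mM MgCl2, 0.05% NaN3, 1 mM DTT, 0.01% Tween-20. Compound (ten doses, 30 to 0.001 µM) pre-incubated with enzyme 10 min, then 1 µM IκBα-derived substrate and 3 µM ATP added. Room temperature. Reactions run 0, 20, 40 or 60 min. Ten-point curves fitted by nonlinear regression.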

[3] = target: T2, Inhibitor of nuclear factor kappa-B kinase subunit beta (Homo sapiens) (UniProt O14920); experiment: Allosteric inhibition of IKKbeta (unknown origin) assessed as inactivation constant using 5FAM-GRHDSGLDSMK-NH2 as substrate incubated for 10 mins followed by substrate addition and measured upto 60 mins by TR-FRET assay; conditions: filed as negative allosteric modulator, time 70.0 min
T2 sequence (whole entry): T1 sequence (O14920 whole entry)
Summary of the method: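 IKK2 (0.5 µg/mL) in 10 mM Tris-HCl pH 7.2, 10 mM MgCl2, 0.05% NaN3, 1 mM DTT, 0.01% Tween-20, room temperature. Compound (30 to 0.001 µM, ten roughly three-fold dilutions) preincubated 10 min with enzyme. Reaction started with 1 µM 5FAM-IκBα peptide and 3 µM ATP, run 0, 20, 40 or 60 min. IMAP binding reagent/terbium donor detection, TR-FRET read at 495/520 nm. Kobs fitted against concentration by nonlinear regression.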

RAW264.7 [4] = experiment: Antiinflammatory activity against mouse RAW264.7 cells assessed as reduction in LPS-induced TNF-alpha level incubated for 1 hr followed by LPS stimulation and measured after 24 hrs by ELISA; type: functional, cell-based
Summary of the method: (§1)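 RAW 264.7 cells (DMEM, 10% FBS, 37 °C, 5% CO2) plated at 2×10^5 cells/mL and left overnight. Compounds (0.1, 1, 10 µM) or NS-398 given for 1 h, then LPS 10 ng/mL for 24 h. Culture medium assayed by ELISA: competitive colorimetric for PGE2/TNF-α, mouse DuoSet for TNF-α/IL-6. IC50 is the concentration lowering the mediator to 50%.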

RAW264.7 [5] = experiment: Antiinflammatory activity against mouse RAW264.7 cells assessed as reduction in LPS-induced NO level incubated for 1 hr followed by LPS stimulation and measured after 24 hrs by Griess reagent based assay; type: functional, cell-based
Summary of the method: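 RAW 264.7 cells in 24-well plates received compounds (0.1, 1, 10 µM) or L-NIL 40 µM positive control, then LPS 1 µg/mL for 24 h. Nitrite in the medium measured by Griess reaction as an NO surrogate. Values referenced to levels before and after LPS stimulation.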

RAW264.7 [6] = experiment: Antiinflammatory activity against mouse RAW264.7 cells assessed as reduction in LPS-induced TNF-alpha level at 0.1 to 1 uM incubated for 1 hr followed by LPS stimulation and measured after 24 hrs by ELISA; type: functional, cell-based; conditions: dose 0.1-1 µM, time 25.0 hrs; summary of the method: as §1
[7] = Metabolic stability in rat plasma assessed as parent compound remaining at 1 uM measured upto 2 hrs by LC-MS/MS analysis; type: ADME, cell-free; conditions: read-out: Stabilty
Summary of the method: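 Rat plasma incubated with 1 µM compound at 37 °C for 0, 15, 30, 60 and 120 min. After separation, remaining compound quantified by LC-MS/MS as % remaining.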

[8] = Metabolic stability in human liver microsomes assessed as half life at 1 uM measured upto 1 hrs by LC-MS/MS analysis; type: ADME, Microsome
Summary of the method: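 Pooled human liver microsomes (0.5 mg/mL protein) with 1 µM compound at 37 °C. Reaction stopped at 0, 5, 15, 30 and 60 min and analysed by LC-MS/MS. Amount remaining expressed as % of initial concentration. Mibefradil run as reference.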

Mus musculus = experiment: Antiinflammatory activity against LPS-induced sepsis C57BL/6 mouse model assessed as organism survival rate at 5 to 50 mg/kg, po administered 1 hr before LPS stimulation and measured after 16 hrs relative to control; type: functional; conditions: dose 5-50 mg/kg, time 17 hrs
Summary of the method: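 Male C57BL/6 mice (6 or 10 weeks), water only for 24 h beforehand. Compound given orally at 5 or 50 mg/kg 1 h before intraperitoneal injection of LPS (Salmonella enterica serotype enteritidis, 25 mg/kg in PBS); controls received PBS. Survival monitored for 36 h.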

RAW264.7 [9] = experiment: Antiinflammatory activity against mouse RAW264.7 cells assessed as reduction in LPS-induced PGE2 production at 0.1 uM incubated for 1 hr followed by LPS stimulation and measured after 24 hrs by ELISA; type: functional, cell-based; conditions: time 25.0 hrs; summary of the method: as §1
RAW264.7 [10] = experiment: Antiinflammatory activity against mouse RAW264.7 cells assessed as reduction in LPS-induced PGE2 production at 0.1 to 1 uM incubated for 1 hr followed by LPS stimulation and measured after 24 hrs by ELISA; type: functional, cell-based; conditions: dose 0.1-1 µM, time 25.0 hrs; summary of the method: as §1

| Compound | IC50 [1] [nM] | IC50 [2] [nM] | Kinact [3] [min⁻¹] | IC50 (RAW264.7 [4]) [nM] | IC50 (RAW264.7 [5]) [nM] | inhibition (RAW264.7 [6]) | remaining at 2 h, 1 µM [7] [%] | half-life at 1 µM [8] [min] | Survival (Mus musculus) [%] | Activity (RAW264.7 [9]) | inhibition (RAW264.7 [4]; time 25.0 hrs) | Activity (RAW264.7 [10]) |
| --- | --- | --- | --- | --- | --- | --- | --- | --- | --- | --- | --- | --- |
| CN1CCN(CCCOc2ccc(N3C(=O)S/C(=C\c4ccc(Oc5ccc(C#N)cc5)cc4)C3=O)cc2)CC1 | 200 | 204 | 0.013 | 6270 | > 10000 | inactive | 73.6 | 20 | 100 | Active | – | – |
| CN1CCN(CCCCCOc2cccc(N3C(=O)S/C(=C\c4ccc(Oc5ccc([N+](=O)[O-])cc5)cc4)C3=O)c2)CC1 | 220 | 219 | 0.027 | 5220 | > 10000 | – | 83.3 | 60 | – | – | Dose-dependent effect | inactive |
